Experimental data: paper PMC4569680 (Advances in Therapy, 2015)
Read-outs that look alike come from different tables or passages of the source. Marks after values point to notes of the source that are not given here.

Tests used:
[1] = cited from earlier work
[2] = test system: Japanese patients with T2DM; experiment: Adverse events; assay type: in vivo, human
[3] = test system: Japanese patients with T2DM; experiment: Renal threshold for glucose excretion; assay type: in vivo, human; conditions: Days 1 and 16, versus baseline Day 0
In short: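 RTG was calculated post hoc for Days 0, 1 and 16 from measured plasma glucose, UGE and estimated glomerular filtration rate. Day 0 was a single-blind placebo baseline after an overnight fast; standardized meals were given at about 0, 4.5 and 10.5 h post-dose.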

[4] = assay type: in vivo, human; conditions: for AR (accumulation ratio): AUC0–24h Day 16 / AUC0–24h Day 1, mean (SD)
In short: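 Patients received 25–400 mg QD or placebo on Day 1 and Days 3–16, fasted overnight, with a standardized breakfast within 10 min. Venous blood was drawn at 0, 0.5, 1, 1.5, 2, 3, 4, 6, 8 and 12 h on Days 1 and 16, and before breakfast on Days 2, 17 and 18. Drug was measured by HPLC-MS/MS, range 1–2000 ng/mL. AR = AUC0–24h Day 16/Day 1; linearity factor = AUC0–24h Day 16/AUC0–∞ Day 1.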

[5] = test system: Japanese patients with T2DM; experiment: Urinary electrolyte excretion in 24 hours; assay type: in vivo, human
In short: (§1)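 Volume-related safety was followed as changes from baseline in blood and urinary laboratory parameters: urine volume, sodium excretion, urine and serum osmolality, and hematocrit. Vital signs covered blood pressure, pulse rate and body temperature. Patients received 25–400 mg QD or placebo on Day 1 and Days 3–16 with standardized meals. Urine was collected in timed intervals or 0–24 h pools.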

[6] = 24-h urinary excretion rate of unchanged canagliflozin; assay type: in vivo, human; conditions: for Urinary excretion rate: mean (SD)
In short: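 Urine was collected 0–24 h on Days 1 and 16 during once-daily dosing at 25, 100, 200 or 400 mg, given on Day 1 and Days 3–16 between 8:00 and 9:00 a.m. A standardized breakfast followed within 10 min. Unchanged drug was measured by solid-phase extraction and HPLC-MS/MS with a 13C6-labelled internal standard. The validated range was 1–2000 ng/mL.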

[7] = test system: Japanese patients with T2DM; experiment: Volume-related safety; assay type: in vivo, human
In short: as §1

[8] = test system: Japanese patients with T2DM; experiment: Urinary glucose excretion; assay type: in vivo, human; conditions: for mean change from baseline in UGE0–24h: Day 1
In short: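 Urine was collected in timed intervals (0–2 through 13–24 h) on Days 0, 1 and 16, and as 0–24 h pools on Days 2–6, 15, 17 and 18. Dosing was 25–400 mg or placebo QD on Day 1 and Days 3–16. Change from the Day 0 single-blind placebo baseline was determined on each collection day.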

[9] = canagliflozin groups pooled, 2 cases in 2 of 51 patients
[10] = 25 mg QD repeated dose, Day 16, mean (SD), n = 12
[11] = 25 mg single dose, Day 1, mean (SD), n = 12
[12] = 100 mg QD repeated dose, Day 16, mean (SD), n = 12
[13] = 100 mg single dose, Day 1, mean (SD), n = 12
[14] = 200 mg QD repeated dose, Day 16, mean (SD), n = 14
[15] = 200 mg single dose, Day 1, mean (SD), n = 14
[16] = 400 mg QD repeated dose, Day 16, mean (SD), n = 13
[17] = 400 mg single dose, Day 1, mean (SD), n = 13

In the case of `NS(=O)(=O)c1cc2c(cc1Cl)N=CNS2(=O)=O` [chlorothiazide], the “persistence of diuretic effects” value [1] is listed as “about 1 week”.

For `Cc1ccc([C@@H]2O[C@H](CO)[C@@H](O)[C@H](O)[C@H]2O)cc1Cc1ccc(-c2ccc(F)cc2)s1` [Canagliflozin], the “nasopharyngitis, patients with AE” value ([2]; canagliflozin groups pooled, 1 case in 1 of 51 patients) was 2.0%, the “dizziness, patients with AE” value [2, 9] was 3.9% and the “toothache, patients with AE” value [2, 9] was 3.9%. For the same molecule, the “urine ketone body present, patients with AE” value ([2]; canagliflozin groups pooled, 3 cases in 3 of 51 patients) was 5.9%, the “anemia, patients with AE” value ([2]; canagliflozin groups pooled, 4 cases in 4 of 51 patients) was 7.8% and the “diarrhea, patients with AE” value ([2]; canagliflozin groups pooled, 6 cases in 5 of 51 patients) was 9.8%. For the same molecule, the “occult blood positive, patients with AE” value ([2]; canagliflozin groups pooled, 14 cases in 12 of 51 patients) was 23.5%, the urinary ketones observed ([2]; canagliflozin-treated groups, all mild) was 3 patients and the urinary ketones observed ([2]; dose of 200 mg) was 2 cases. The urinary ketones observed ([2]; dose of 400 mg) was 1 case, the tolerability ([2]; short-term study, patients with T2DM, 25–400 mg) was “well tolerated” and the “AEs related to skin disorders” value ([2]; whole study) was “not observed”. For the same molecule, the “RTG0–24h” value [3] was “decreased”, the “AUC0–24h” value [4, 10] was 1556 (387) ng·h/mL and the C max [4, 10] was 263 (91) ng/mL. The “t 1/2” value [4, 10] was 14.21 (7.46) h, the t max ([4]; 25 mg QD repeated dose, Day 16, median [min–max], n = 12) was 1.0 [1.0–3.0] h and the “AUC0–24h” value [4, 11] was 1295 (240) ng·h/mL. For the same molecule, the C max [4, 11] was 248 (55) ng/mL, the “t 1/2” value [4, 11] was 10.70 (1.76) h and the t max ([4]; 25 mg single dose, Day 1, median [min–max], n = 12) was 1.0 [1.0–2.0] h. The “AR (accumulation ratio)” value ([4]; 25 mg, n = 12) was 1.19 (0.12), the “AUC0–24h” value [4, 12] was 6635 (1367) ng·h/mL and the C max [4, 12] was 1136 (330) ng/mL. The “t 1/2” value [4, 12] was 11.81 (3.22) h, the t max ([4]; 100 mg QD repeated dose, Day 16, median [min–max], n = 12) was 1.0 [1.0–1.5] h and the “AUC0–24h” value [4, 13] was 5468 (899) ng·h/mL. For the same molecule, the C max [4, 13] was 1126 (228) ng/mL, the “t 1/2” value [4, 13] was 10.22 (1.89) h and the t max ([4]; 100 mg single dose, Day 1, median [min–max], n = 12) was 1.0 [1.0–1.5] h. For the same molecule, the “AR (accumulation ratio)” value ([4]; 100 mg, n = 12) was 1.21 (0.12), the “t 1/2” value ([4]; 200 mg QD repeated dose, Day 16, mean (SD), n = 13) was 16.16 (5.87)^c h and the “AUC0–24h” value [4, 14] was 16,716 (5464) ng·h/mL. The C max [4, 14] was 2688 (805) ng/mL, the t max ([4]; 200 mg QD repeated dose, Day 16, median [min–max], n = 14) was 1.3 [1.0–1.5] h and the “AUC0–24h” value [4, 15] was 11,991 (3042) ng·h/mL. The C max [4, 15] was 2304 (539) ng/mL, the “t 1/2” value [4, 15] was 13.26 (4.96) h and the t max ([4]; 200 mg single dose, Day 1, median [min–max], n = 14) was 1.0 [1.0–1.5] h. The “AR (accumulation ratio)” value ([4]; 200 mg, n = 14) was 1.38 (0.17), the “t 1/2” value ([4]; 400 mg QD repeated dose, Day 16, mean (SD), n = 12) was 15.76 (5.56)^d h and the “AUC0–24h” value [4, 16] was 30,766 (7916) ng·h/mL. The C max [4, 16] was 5236 (1123) ng/mL, the t max ([4]; 400 mg QD repeated dose, Day 16, median [min–max], n = 13) was 1.0 [1.0–1.5] h and the “AUC0–24h” value [4, 17] was 21,836 (4983) ng·h/mL. The C max [4, 17] was 5028 (1733) ng/mL, the “t 1/2” value [4, 17] was 12.15 (2.34) h and the t max ([4]; 400 mg single dose, Day 1, median [min–max], n = 13) was 1.0 [1.0–3.0] h. The “AR (accumulation ratio)” value ([4]; 400 mg, n = 13) was 1.42 (0.29), the “mean accumulation ratios (ARs)” value ([4]; AUC0–24h Day 16 / AUC0–24h Day 1, across doses 25–400 mg) was 1.19–1.42 and the linearity factors ([4]; AUC0–24h Day 16 / AUC0–∞ Day 1, any dose (25, 100, 200, 400 mg)) was roughly 1. For the same molecule, the “elimination half-life (t 1/2)” value ([4]; Day 1, across doses 25–400 mg) was 10.22 to 13.26 h, the “elimination half-life (t 1/2)” value ([4]; Day 16, across doses 25–400 mg) was 11.81 to 16.16 h and the t max ([4]; Day 16, across doses 25–400 mg) was 1.0 to 1.3 h. The “plasma concentration reaches steady state” value ([4]; repeated QD dosing from Day 3, all doses) was no more than 7 days, the urinary sodium excretion ([5]; Day 1, reversed within a week) was “transient nominal increase” and the “urinary excretion of electrolytes (potassium, chloride, calcium, magnesium, inorganic phosphorus)” value ([5]; canagliflozin-treated groups compared with the placebo group) was “No remarkable changes were observed”. The Urinary excretion rate ([6]; 25 mg QD repeated dose, Day 16, 0–24 h, n = 12) was 0.599 (0.183) %, the Urinary excretion rate ([6]; 25 mg single dose, Day 1, 0–24 h, n = 12) was 0.387 (0.070) % and the Urinary excretion rate ([6]; 100 mg QD repeated dose, Day 16, 0–24 h, n = 12) was 0.641 (0.204) %. For the same molecule, the Urinary excretion rate ([6]; 100 mg single dose, Day 1, 0–24 h, n = 12) was 0.384 (0.084) %, the Urinary excretion rate ([6]; 200 mg QD repeated dose, Day 16, 0–24 h, n = 14) was 0.614 (0.195) % and the Urinary excretion rate ([6]; 200 mg single dose, Day 1, 0–24 h, n = 14) was 0.424 (0.107) %. For the same molecule, the Urinary excretion rate ([6]; 400 mg QD repeated dose, Day 16, 0–24 h, n = 13) was 0.495 (0.153) %, the Urinary excretion rate ([6]; 400 mg single dose, Day 1, 0–24 h, n = 13) was 0.385 (0.097) % and the “24-h urinary excretion rate of unchanged canagliflozin” value ([6]; Day 1, means at each dose) was “approximately 0.4%”. The “24-h urinary excretion rate of unchanged canagliflozin” value ([6]; Day 16, means at each dose) was 0.5–0.6%, the 24-h urine volume ([7]; Day 1, canagliflozin groups) was “slightly increased” and the “change in urine osmolality over time from baseline” value ([7]; Day 1, canagliflozin-treated groups) was “trend toward an increase”. For the same molecule, the “pulse rate and incidence of orthostatic hypotension” value ([7]; data not shown) was “No increases were observed”, the hematocrit level ([7]; during the study period) was “remained unchanged” and the serum osmolality ([7]; during the treatment period) was “maintained constant”. For the same molecule, the “mean systolic and diastolic blood pressures” value ([7]; groups that received ≥100 mg) was “tended to decrease”, the “UGE after the last administration” value ([8]; 24–48 and 48–72 h after the last administration, ≥100 mg) was “increase in UGE was detected” and the “mean change from baseline in UGE0–24h” value ([8]; 25-mg group) was “approximately 60 g/day”. For the same molecule, the “mean change from baseline in UGE0–24h” value ([8]; 100–400-mg groups) was 80 to 110 g/day.
